The record followed here is ChEMBL document CHEMBL1132767, “Design and synthesis of piperidinyl piperidine analogues as potent and selective M2 muscarinic receptor antagonists” (Bioorg Med Chem Lett, 2000).

For experiment [1], the target named is Muscarinic acetylcholine receptors; M1 & M2 (Homo sapiens) (UniProt P11229+P08172). The experiment in a line: Binding affinity towards M1 receptor compared to M2 receptor. In kind it is protein assay.
Experiment [2] addresses T1, Muscarinic acetylcholine receptor M2 (Homo sapiens, UniProt P08172).
T1 sequence (P08172 whole entry): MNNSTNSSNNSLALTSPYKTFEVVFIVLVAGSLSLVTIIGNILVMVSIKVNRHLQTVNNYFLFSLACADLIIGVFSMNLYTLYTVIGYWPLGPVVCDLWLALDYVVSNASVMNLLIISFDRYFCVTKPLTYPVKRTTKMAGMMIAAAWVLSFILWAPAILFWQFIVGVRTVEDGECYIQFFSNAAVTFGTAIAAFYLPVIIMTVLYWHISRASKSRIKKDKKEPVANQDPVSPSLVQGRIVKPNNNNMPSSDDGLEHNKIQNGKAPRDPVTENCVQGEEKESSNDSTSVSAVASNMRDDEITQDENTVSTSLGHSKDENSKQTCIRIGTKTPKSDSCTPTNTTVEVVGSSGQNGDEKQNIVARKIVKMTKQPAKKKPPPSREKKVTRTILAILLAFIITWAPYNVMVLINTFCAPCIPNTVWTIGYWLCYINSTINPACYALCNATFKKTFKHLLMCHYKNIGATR
The experiment can be described thus: Binding affinity against Muscarinic acetylcholine receptor M2 stably expressed in CHO-K1 cells. In kind it is cell-based. A digest of the protocol: (§1)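 Competition binding against 180 pM [³H]QNB in 10 mM potassium phosphate buffer, pH 7.4, containing 1% DMSO and 0.4% methylcellulose. Incubated 120 min at room temperature to equilibrium. Bound and free label separated by filtration. Nonspecific binding defined with 0.5 mM atropine. Protein adjusted to give 700–1500 cpm specific binding. [³H]QNB Kd for each subtype from saturation binding over 5–2500 pM.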

For experiment [3], the target named is Muscarinic acetylcholine receptors; M2 & M3 (Homo sapiens) (UniProt P20309+P08172). The experiment can be described thus: Binding affinity towards M3 receptor compared to M2 receptor. The format is protein assay.
Experiment [4] concerns the target T2, Muscarinic acetylcholine receptor M1 (Homo sapiens, UniProt P11229).
T2 sequence (P11229 whole entry): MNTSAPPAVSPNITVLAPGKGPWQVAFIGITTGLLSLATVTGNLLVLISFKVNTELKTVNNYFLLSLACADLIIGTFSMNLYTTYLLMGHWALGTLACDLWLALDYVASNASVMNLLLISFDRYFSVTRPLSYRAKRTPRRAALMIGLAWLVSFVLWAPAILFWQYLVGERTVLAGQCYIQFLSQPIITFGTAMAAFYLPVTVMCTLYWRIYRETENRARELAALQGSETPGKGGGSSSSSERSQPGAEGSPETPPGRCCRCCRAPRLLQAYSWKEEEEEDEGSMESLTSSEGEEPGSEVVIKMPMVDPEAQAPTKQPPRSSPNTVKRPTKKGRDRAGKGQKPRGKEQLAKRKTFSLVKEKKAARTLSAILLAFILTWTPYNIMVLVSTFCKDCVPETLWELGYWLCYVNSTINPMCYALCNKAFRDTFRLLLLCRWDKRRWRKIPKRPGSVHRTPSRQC
The experiment can be described thus: Binding affinity against Muscarinic acetylcholine receptor M1 expressed in CHO-K1 cells. In kind it is cell-based. The procedure, abridged:
as §1

The target of experiment [5] is Muscarinic acetylcholine receptor M3 (Homo sapiens, UniProt P20309). The experiment can be described thus: Binding affinity against Muscarinic acetylcholine receptor M3 expressed in CHO-K1 cells. In kind it is cell-based. A digest of the protocol: as §1
Sequence of Muscarinic acetylcholine receptor M3 (P20309 whole entry): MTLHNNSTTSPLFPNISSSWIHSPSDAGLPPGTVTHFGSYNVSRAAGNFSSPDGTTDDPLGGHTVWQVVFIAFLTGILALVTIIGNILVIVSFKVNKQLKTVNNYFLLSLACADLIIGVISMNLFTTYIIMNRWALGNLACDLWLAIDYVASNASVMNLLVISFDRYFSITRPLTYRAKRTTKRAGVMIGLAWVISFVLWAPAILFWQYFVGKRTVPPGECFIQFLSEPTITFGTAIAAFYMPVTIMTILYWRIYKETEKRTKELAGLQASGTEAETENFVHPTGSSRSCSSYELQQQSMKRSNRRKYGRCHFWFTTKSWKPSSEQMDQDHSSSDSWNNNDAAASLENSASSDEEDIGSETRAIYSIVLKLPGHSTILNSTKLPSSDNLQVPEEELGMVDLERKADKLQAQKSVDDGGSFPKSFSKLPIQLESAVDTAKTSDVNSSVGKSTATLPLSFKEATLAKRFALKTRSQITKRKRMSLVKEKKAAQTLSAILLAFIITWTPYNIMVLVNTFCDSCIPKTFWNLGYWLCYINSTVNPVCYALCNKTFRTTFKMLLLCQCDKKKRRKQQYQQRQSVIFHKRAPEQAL

Sequence of Muscarinic acetylcholine receptors; M2 & M3 (Homo sapiens) (P20309 whole entry, looked up, one chain of several): as the sequence (P20309 whole entry) above

Usually Ki stands for the equilibrium dissociation constant of an inhibitor or competing ligand from its target. Low readings indicate a stronger hold on the target, high ones a looser hold on the target. As to `C=C(c1ccc(S(=O)(=O)c2ccc(OC)cc2)cc1)C1CCN(C2CCN(C(=O)C3CC3)CC2)CC1`, the Selectivity came to 262 in experiment [1] and 260 in experiment [3]. Also, affinity in experiment [2] was put at a Ki of 0.26 nM.

As to `C=C(c1ccc(S(=O)(=O)c2ccc(OC)cc2)cc1)C1CCN(C2CCN(S(=O)(=O)c3ccccc3)CC2)CC1`, the Selectivity in experiment [1] worked out at 104; in experiment [3], 558. For the same compound, the Ki in experiment [2] stood at 0.36 nM.

In the case of `C=C(c1ccc(S(=O)(=O)c2ccc(OC)cc2)cc1)C1CCN(C2CCN(C(=O)OCC)CC2)CC1`, the Ki in experiment [4] is 6.5 nM; in experiment [2] it was 0.11 nM; in experiment [5], 3.7 nM. In addition, the Selectivity amounted to 59 in experiment [1] and 34 in experiment [3].

Take `C=C(c1ccc(S(=O)(=O)c2ccc(OC)cc2)cc1)C1CCN(C2CCN(C(=O)OCCC)CC2)CC1`: the Selectivity came to 69 in experiment [1] and 40 in experiment [3]. The Ki in experiment [2] is 0.59 nM.

Take `C=C(c1ccc(S(=O)(=O)c2ccc(OC)cc2)cc1)C1CCN(C2CCCCC2)CC1`: the values for the Selectivity in experiment [1] and in experiment [3] were 16 and 3, respectively.

Consider `C=C(c1ccc(S(=O)(=O)c2ccc(OC)cc2)cc1)C1CCN(C2CCNCC2)CC1`, for which the figures for the Ki in experiment [4], in experiment [2] and in experiment [5] were 9.1 nM, 1.14 nM and 3.4 nM, respectively. In addition, the values for the Selectivity in experiment [1] and in experiment [3] were 8 and 3, respectively.

For `C=C(c1ccc(S(=O)(=O)c2ccc(OC)cc2)cc1)C1CCN(C2CCN(C(=O)CCC)CC2)CC1`, the Ki in experiment [4] was 42 nM; in experiment [2], 0.38 nM; in experiment [5], 122 nM. Further, the results for the Selectivity in experiment [1] and in experiment [3] were 111 and 324, respectively.

With `C=C(c1ccc(S(=O)(=O)c2ccc(OC)cc2)cc1)C1CCN(C2CCN(C(=O)C(C)C)CC2)CC1`, the Selectivity was 53 in experiment [1] and 40 in experiment [3]. Moreover, affinity in experiment [2] was put at a Ki of 2.2 nM.

As to `C=C(c1ccc(S(=O)(=O)c2ccc(OC)cc2)cc1)C1CCN(C2CCN(S(=O)(=O)CCC)CC2)CC1`, the results for the Ki in experiment [4], in experiment [2] and in experiment [5] were 25.7 nM, 0.29 nM and 10.1 nM, respectively. The Selectivity amounted to 89 in experiment [1] and 35 in experiment [3].

For `C=C(c1ccc(S(=O)(=O)c2ccc(OC)cc2)cc1)C1CCN(C2CCN(S(=O)(=O)CCCC)CC2)CC1`, the results for the Selectivity in experiment [1] and in experiment [3] were 150 and 405, respectively. The same compound had a Ki in experiment [2] of 0.38 nM.

In experiment [1], `C=C(c1ccc(S(=O)(=O)c2ccc(OC)cc2)cc1)C1CCN(C2CCN(C(=O)OCC(C)C)CC2)CC1` returned a Selectivity of 35. Further, the affinity in experiment [2], expressed as Ki, was 0.3 nM.

On to `C=C(c1ccc(S(=O)(=O)c2ccc(OC)cc2)cc1)C1CCN(C2CCN(C(=O)Cc3ccccc3)CC2)CC1`, for which the Selectivity in experiment [1] came out at 32; in experiment [3] it was 48. This compound displayed a Ki in experiment [2] of 2.99 nM.

On to `C=C(c1ccc(S(=O)(=O)c2ccc(OC)cc2)cc1)C1CCN(C2CCN(S(=O)(=O)CC)CC2)CC1`, for which the Selectivity in experiment [1] stood at 162; in experiment [3], 382. In experiment [2], the affinity corresponds to a Ki of 0.46 nM.

`C=C(c1ccc(S(=O)(=O)c2ccc(OC)cc2)cc1)C1CCN(C2CCN(C(=O)OCc3ccccc3)CC2)CC1`: in experiment [1], the Selectivity stood at 24. The same compound displayed a Ki in experiment [2] of 0.45 nM.

On to `C=C(c1ccc(S(=O)(=O)c2ccc(OC)cc2)cc1)C1CCN(C2CCN(C(=O)OC(C)C)CC2)CC1`, for which the Selectivity in experiment [1] came to 36. This compound displayed a Ki in experiment [2] of 0.41 nM.

In the case of `C=C(c1ccc(S(=O)(=O)c2ccc(OC)cc2)cc1)C1CCN(C2CCN(S(=O)(=O)Cc3ccccc3)CC2)CC1`, the Selectivity in experiment [1] came out at 23; in experiment [3] it was 54. The Ki in experiment [2] is 1.45 nM.

On to `C=C(c1ccc(S(=O)(=O)c2ccc(OC)cc2)cc1)C1CCN(C2CCN(C(=O)CC)CC2)CC1`, for which the Selectivity in experiment [1] is 16; in experiment [3], 13. Also, the affinity in experiment [2] corresponds to a Ki of 3.8 nM.

Turning to `C=C(c1ccc(S(=O)(=O)c2ccc(OC)cc2)cc1)C1CCN(C2CCN(C(=O)OCCCC)CC2)CC1`, the Selectivity in experiment [1] came out at 28. In experiment [2], this compound showed a Ki of 0.35 nM.

As for `C=C(c1ccc(S(=O)(=O)c2ccc(OC)cc2)cc1)C1CCN(C2CCN(C(=O)OC)CC2)CC1`, the values for the Selectivity in experiment [1] and in experiment [3] were 61 and 55, respectively. For the same compound, the Ki in experiment [2] amounted to 0.99 nM.

As for `C=C(c1ccc(S(=O)(=O)c2ccc(OC)cc2)cc1)C1CCN(C2CCN(S(=O)(=O)C(C)C)CC2)CC1`, the Selectivity in experiment [1] stood at 198; in experiment [3] it was 440. This compound also showed a Ki in experiment [2] of 0.16 nM.
